{"source": "paper PMC9486889", "about": "(Japanese Journal of Clinical Oncology, 2022)", "key": {"[1]": {"system": "relapsed or refractory non-Hodgkin's lymphoma", "assay": "Anti-tumor activity", "format": "in vivo, Japanese patients"}, "HDAC3": {"system": "HDAC3", "details": "cited from earlier work"}, "[2]": {"assay": "Plasma and urine pharmacokinetics, Cycle 1", "format": "in vivo, Japanese patients", "outline": "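Oral 30 or 40 mg BIW. In Cycle 1, plasma was sampled on Days 1 and 25 from pre-dose to 72 h post-dose. Urine was collected in three 24-h intervals after the Day 1 and Day 25 doses. Parent drug and metabolites were measured by LC/MS–MS. The PK population received ≥1 Cycle 1 dose and had ≥1 measured post-dose concentration.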"}, "[3]": {"details": "40 mg BIW cohort, seven patients"}, "[4]": {"details": "NHL other than ATL, 30 mg BIW, 5 patients"}, "[5]": {"details": "NHL other than ATL, 40 mg BIW, 3 patients"}}, "data": [{"smiles": "Nc1cc(F)ccc1NC(=O)c1ccc(CNC(=O)/C=C/c2cccnc2)cc1", "note": "[HBI-8000, tucidinostat]", "values": [{"measurement": "Stable disease after the first cycle", "setting": "[1]; 30 mg BIW cohort", "value": "three of six"}, {"measurement": "Disease control (CR + CRu + PR + SD)", "setting": "[1]; 30 mg BIW cohort, six patients", "value": 66.7, "unit": "%"}, {"measurement": "ORR", "setting": "[1]; 30 mg BIW cohort, six patients", "value": 16.7, "unit": "%"}, {"measurement": "Objective response", "setting": "[1]; 40 mg BIW cohort", "value": "five of seven"}, {"measurement": "Partial responders with adult T-cell leukemia-lymphoma", "setting": "[1]; 40 mg BIW cohort", "value": "three"}, {"measurement": "Disease control (CR + CRu + PR + SD)", "setting": "[1]; [3]", "value": 100, "unit": "%"}, {"measurement": "ORR", "setting": "[1]; [3]", "value": 71.4, "unit": "%"}, {"measurement": "Best overall response: PR", "setting": "[1]; ATL, 30 mg BIW, 1 patient", "value": "0 (0) n (%)"}, {"measurement": "Best overall response: SD", "setting": "[1]; ATL, 30 mg BIW, 1 patient", "value": "1 (100) n (%)"}, {"measurement": "Disease control (CR, PR or SD)", "setting": "[1]; ATL, 30 mg BIW, 1 patient", "value": "1 (100) n (%)"}, {"measurement": "Objective response (CR or PR)", "setting": "[1]; ATL, 30 mg BIW, 1 patient", "value": "0 (0.0) n (%)"}, {"measurement": "Best overall response: PR", "setting": "[1]; ATL, 40 mg BIW, 4 patients", "value": "3 (75.0) n (%)"}, {"measurement": "Best overall response: SD", "setting": "[1]; ATL, 40 mg BIW, 4 patients", "value": "1 (25.0) n (%)"}, {"measurement": "Disease control (CR, PR or SD)", "setting": "[1]; ATL, 40 mg BIW, 4 patients", "value": "4 (100) n (%)"}, {"measurement": "Objective response (CR or PR)", "setting": "[1]; ATL, 40 mg BIW, 4 patients", "value": "3 (75.0) n (%)"}, {"measurement": "Objective response", "setting": "[1]; NHL other than ATL, 30 mg BIW cohort", "value": 20, "unit": "%"}, {"measurement": "Best overall response: CR", "setting": "[1]; [4]", "value": "0 (0) n (%)"}, {"measurement": "Best overall response: CRu", "setting": "[1]; [4]", "value": "1 (20.0) n (%)"}, {"measurement": "Best overall response: PD", "setting": "[1]; [4]", "value": "2 (40.0) n (%)"}, {"measurement": "Best overall response: SD", "setting": "[1]; [4]", "value": "2 (40.0) n (%)"}, {"measurement": "Disease control (CR, CRu, PR or SD)", "setting": "[1]; [4]", "value": "3 (60.0) n (%)"}, {"measurement": "Objective response (CR, CRu or PR)", "setting": "[1]; [4]", "value": "1 (20.0) n (%)"}, {"measurement": "Objective response", "setting": "[1]; NHL other than ATL, 40 mg BIW cohort", "value": 66.7, "unit": "%"}, {"measurement": "Best overall response: CR", "setting": "[1]; [5]", "value": "1 (33.3) n (%)"}, {"measurement": "Best overall response: CRu", "setting": "[1]; [5]", "value": "1 (33.3) n (%)"}, {"measurement": "Best overall response: PD", "setting": "[1]; [5]", "value": "0 (0) n (%)"}, {"measurement": "Best overall response: SD", "setting": "[1]; [5]", "value": "1 (33.3) n (%)"}, {"measurement": "Disease control (CR, CRu, PR or SD)", "setting": "[1]; [5]", "value": "3 (100) n (%)"}, {"measurement": "Objective response (CR, CRu or PR)", "setting": "[1]; [5]", "value": "2 (66.7) n (%)"}, {"measurement": "Responses in patients with ATL", "setting": "[1]; both cohorts", "value": "three out of five"}, {"measurement": "Inhibition of HDAC activity", "setting": "HDAC3", "value": "selectively inhibits"}, {"measurement": "Administered dose excreted unchanged in urine over the dosing interval, average", "setting": "[2]; 30 mg cohort", "value": 25.3, "unit": "%"}, {"measurement": "Administered dose excreted unchanged in urine over the dosing interval, average", "setting": "[2]; 40 mg cohort", "value": 21.9, "unit": "%"}, {"measurement": "half-life", "setting": "[2]; human, plasma, oral, 40 mg, Mean t1/2, 30 and 40 mg, Days 1 and 25", "value": "1030 to 1300", "unit": "min"}, {"measurement": "AUC(0-inf)", "setting": "[2]; human, plasma, po, 30 mg", "value": 4000, "unit": "ng·h/mL"}, {"measurement": "AUC(0-inf)", "setting": "[2]; human, plasma, po, 40 mg", "value": 7160, "unit": "ng·h/mL"}, {"measurement": "Tmax", "setting": "[2]; human, plasma, po, 40 mg, Median tmax, single and repeat oral administration, 30 and 40 mg", "value": "2.42 to 5", "unit": "h"}]}]}
